ChEMBL document CHEMBL3108700, “Designing anti-inflammatory drugs from parasitic worms: a synthetic small molecule analogue of the Acanthocheilonema viteae product ES-62 prevents development of collagen-induced arthritis” (J Med Chem, 2013)
Active and inactive are the calls of the source. Unless noted, the calls are words filed in the database; no cut-off is given here.

Columns and labels:
[1] = system: Mus musculus; test: Antiinflammatory activity in DBA/1 mouse collagen-induced arthritis model assessed as reduction in number of gammadelta+ T cells at 50 ug/kg, sc administered 2 days prior to collagen challenge continued till day 21 post collagen challenge; assay type: functional, organism-based; conditions: T-cell
Outline: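 Dosing was 1 μg/dose or PBS given subcutaneously on days −2, 0 and 21 of CIA. Total, CD4+, CD8+ and γδ T cell numbers in draining lymph nodes were counted by flow cytometry for each mouse. Naive mice not exposed to collagen served as a further control (naive n = 7; PBS and treated n = 13).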

[2] = molecular target: T1, Toll-like receptor 4 (Mus musculus) (UniProt Q9QUK6); test: Inhibition of TLR4 in C57BL/6 mouse BMDC assessed as reduction of LPS-induced TNF-alpha production at 5 ug/mL preincubated for 2 hrs prior to LPS challenge measured after 24 hrs by ELISA
T1 sequence (whole entry): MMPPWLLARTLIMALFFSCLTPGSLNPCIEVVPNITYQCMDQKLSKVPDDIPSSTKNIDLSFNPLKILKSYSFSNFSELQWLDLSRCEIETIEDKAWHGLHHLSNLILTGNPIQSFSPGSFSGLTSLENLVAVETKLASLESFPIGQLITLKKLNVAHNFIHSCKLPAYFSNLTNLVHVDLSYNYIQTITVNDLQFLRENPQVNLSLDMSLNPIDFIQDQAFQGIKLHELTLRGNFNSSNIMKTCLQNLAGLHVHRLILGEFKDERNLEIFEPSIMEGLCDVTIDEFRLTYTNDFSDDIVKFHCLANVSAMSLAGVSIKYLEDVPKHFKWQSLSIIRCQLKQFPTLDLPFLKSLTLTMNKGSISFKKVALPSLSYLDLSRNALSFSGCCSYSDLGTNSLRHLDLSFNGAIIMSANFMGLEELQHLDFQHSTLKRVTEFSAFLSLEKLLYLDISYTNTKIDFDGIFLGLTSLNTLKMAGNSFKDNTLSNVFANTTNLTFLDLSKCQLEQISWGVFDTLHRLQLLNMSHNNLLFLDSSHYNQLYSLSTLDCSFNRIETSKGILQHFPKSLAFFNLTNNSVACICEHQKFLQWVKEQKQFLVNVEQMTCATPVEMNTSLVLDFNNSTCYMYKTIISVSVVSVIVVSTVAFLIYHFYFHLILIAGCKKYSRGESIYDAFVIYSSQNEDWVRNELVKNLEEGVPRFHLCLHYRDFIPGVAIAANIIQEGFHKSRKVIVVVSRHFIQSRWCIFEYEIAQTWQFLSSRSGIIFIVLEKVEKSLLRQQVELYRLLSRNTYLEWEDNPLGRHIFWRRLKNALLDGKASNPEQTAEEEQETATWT
Outline: (§1)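 C57BL/6 bone marrow DCs were generated in complete RPMI with 10 ng/mL GM-CSF. They were preincubated ± compound at 5 μg/mL for 2 h, then stimulated with LPS for 24 h. TNF-α, IL-6 and IL-23 in conditioned medium were measured by ELISA. Values are means of triplicates ± SEM pooled from 4 experiments.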

[3] = system: Mus musculus; test: Antiinflammatory activity in DBA/1 mouse collagen-induced arthritis model assessed as reduction of high disease scores at 50 ug/kg, sc administered 2 days prior to collagen challenge continued till day 21 post collagen challenge; assay type: functional, organism-based
Outline: (§2)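 Collagen-induced arthritis mice were dosed subcutaneously (1 μg/dose) or given PBS on days −2, 0 and 21. Arthritis was scored clinically and hind paw width measured. Incidence was the % of mice with severity score ≥2 (cumulative) or ≥4 (high score). Results are mean ± SEM. Scores n = 13 per group, pooled from two experiments; paw width n = 7, from a single experiment.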

[4] = molecular target: T1, Toll-like receptor 4 (Mus musculus); test: Inhibition of TLR4 in BALB/c mouse BMDM assessed as downregulation of LPS-stimulated IL-6 level at 5 ug/ml preincubated for 18 hrs followed by LPS challenge measured after 24 hrs by ELISA relative to control
Outline: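 BALB/c male bone marrow macrophages were differentiated 7 days with L929 supernatant (≥99% CD11b+/F4/80+). Cells were plated at 2 × 10^5/well in triplicate, rested overnight, and given compounds at 5 μg/mL for 18 h. They were then stimulated with 100 ng/mL S. minnesota LPS, 10 ng/mL Pam3CSK4 (BLP) or 0.01 μM CpG for 24 h. Supernatant IL-12p40 and IL-6 were measured by ELISA (sensitivity 16 pg/mL).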

[5] = system: Mus musculus; test: (§3) Antiinflammatory activity in DBA/1 mouse collagen-induced arthritis model assessed as reduction in number of PMA/ionomycin-stimulated total DLN cells expressing IL-17 at 50 ug/kg, sc administered 2 days prior to collagen challenge continued till day 21 post collagen challenge by flow cytometric analysis relative to control; assay type: functional, organism-based
Outline: (§4)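 CIA mice given test agent (1 μg/dose) or PBS subcutaneously on days −2, 0 and 21. Draining lymph node cells (10^6/mL) in complete RPMI were stimulated ± 50 ng/mL PMA plus 500 ng/mL ionomycin, with 10 μg/mL brefeldin A for 5 h at 37 °C. Cells were surface-stained for CD4, CD8 and γδ, fixed and permeabilized, then stained for intracellular IFNγ and IL-17A. Gating used isotype controls. Cell numbers per individual mouse; naive n = 7, treated groups n = 13.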

[6] = system: Mus musculus; test: Antiinflammatory activity in DBA/1 mouse collagen-induced arthritis model assessed as reduction of hind paw width at 50 ug/kg, sc administered 2 days prior to collagen challenge continued till day 21 post collagen challenge; assay type: functional, organism-based; outline: as §2
[7] = organism: Mus musculus; test: Inhibition of TLR4/IL-1R in BALB/c mouse BMDM assessed as downregulation of LPS-stimulated MyD88 protein expression at 5 ug/mL after 20 hrs by Western blotting analysis relative to control
Outline: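 Bone marrow macrophages were treated 20 h with medium, compound (1 or 5 μg/mL) or LPS (100 ng/mL) and lysed in modified RIPA buffer. Protein (30 μg) was separated on Bis-Tris gels, and MyD88 and GAPDH were detected by Western blot with ECL. Densitometric MyD88:GAPDH ratio was normalized to the RPMI value, from six analyses.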

[8] = Cytotoxicity against LPS-stimulated BALB/c mouse BMDM assessed as loss of cell viability at 5 ug/mL preincubated for 18 hrs followed by LPS challenge measured after 24 hrs by 7-AAD staining-based flow cytometric analysis
Outline: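 BALB/c bone marrow macrophages (2 × 10^5/well) were rested 24 h in complete RPMI, then given 5 μg/mL compound for 18 h. Cells were stained with 7-AAD for 10 min on ice and the dead fraction read by flow cytometry. One experiment is representative of two.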

[9] = molecular target: T1, Toll-like receptor 4 (Mus musculus); test: Inhibition of TLR4 in C57BL/6 mouse BMDC assessed as reduction of LPS-induced IL-6 production at 5 ug/mL preincubated for 2 hrs prior to LPS challenge measured after 24 hrs by ELISA; outline: as §1
[10] = system: Mus musculus; test: as §3, with “CD4+ T” for “total DLN”; assay type: functional, organism-based; conditions: T-cell; outline: as §4

CN(C)CCS(=O)(=O)Cc1ccc(Br)cc1
Activity [1]: Active | inhibition [2]: Active | Activity [3]: Active | inhibition [4]: Active | Activity [5]: Active | Activity [6]: Active | fold change (FC) [7]: 0.736 | Activity [8]: Non-toxic | inhibition [9]: Active | Activity [10]: Active
